According to ChEMBL document CHEMBL3872208, “Synthesis and pharmacological characterization of novel N-(trans-4-(2-(4-(benzo[d]isothiazol-3-yl)piperazin-1-yl)ethyl)cyclohexyl)amides as potential multireceptor atypical antipsychotics” (Eur J Med Chem, 2016):
The source made the active and inactive calls. No cut-off for these calls is given here.

What was measured:
D(3) dopamine receptor [1] = molecular target: T1, D(3) dopamine receptor (Homo sapiens, UniProt P35462); test: Displacement of [3H]methyl-spiperone from recombinant human D3 receptor expressed in CHO cell membranes after 60 mins by scintillation counting method
T1 sequence (P35462 whole entry): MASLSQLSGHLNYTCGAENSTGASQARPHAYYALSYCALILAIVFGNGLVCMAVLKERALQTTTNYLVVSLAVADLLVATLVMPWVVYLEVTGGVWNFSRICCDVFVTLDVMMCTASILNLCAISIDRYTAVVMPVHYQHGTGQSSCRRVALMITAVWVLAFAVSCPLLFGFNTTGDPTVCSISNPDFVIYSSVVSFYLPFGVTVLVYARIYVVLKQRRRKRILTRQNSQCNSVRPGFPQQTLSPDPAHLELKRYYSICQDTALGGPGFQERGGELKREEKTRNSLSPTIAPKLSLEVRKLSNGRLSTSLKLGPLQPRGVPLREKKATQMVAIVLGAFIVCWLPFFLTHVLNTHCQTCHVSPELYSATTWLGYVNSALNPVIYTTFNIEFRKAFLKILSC

Rattus norvegicus [2] = test: Reversal of PCP-induced hyperlocomotion activity in ip dosed Sprague-Dawley rat pretreated for 10 mins followed by PCP challenge measured after […]; format: functional, organism-based
Rattus norvegicus [3] = test: Antipsychotic activity in Sprague-Dawley rat assessed as inhibition of conditioned avoidance behavior at 1.0 to 2.0 mg/kg, ip administered as single dose measured after 1 hr; format: functional, organism-based
Method in brief: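 Male SD rats (150–180 g, 6 per group) trained in automated shuttle-boxes; only rats exceeding 80% avoidance were used. Single i.p. dose of 1.0 or 2.0 mg/kg given 1 h before a 20-trial session. Read-out is percentage of avoidance (mean ± SEM, n = 6), compared with the vehicle group.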

D(2) dopamine receptor = D(2) dopamine receptor (Homo sapiens, UniProt P14416); test: Agonist activity at D2 receptor (unknown origin) expressed in CHOK1 cells co-expressing G-alpha 15 by fluo-4 dye based FLIPR assay; format: cell-based, CHO-K1
Chain of D(2) dopamine receptor (P14416 whole entry): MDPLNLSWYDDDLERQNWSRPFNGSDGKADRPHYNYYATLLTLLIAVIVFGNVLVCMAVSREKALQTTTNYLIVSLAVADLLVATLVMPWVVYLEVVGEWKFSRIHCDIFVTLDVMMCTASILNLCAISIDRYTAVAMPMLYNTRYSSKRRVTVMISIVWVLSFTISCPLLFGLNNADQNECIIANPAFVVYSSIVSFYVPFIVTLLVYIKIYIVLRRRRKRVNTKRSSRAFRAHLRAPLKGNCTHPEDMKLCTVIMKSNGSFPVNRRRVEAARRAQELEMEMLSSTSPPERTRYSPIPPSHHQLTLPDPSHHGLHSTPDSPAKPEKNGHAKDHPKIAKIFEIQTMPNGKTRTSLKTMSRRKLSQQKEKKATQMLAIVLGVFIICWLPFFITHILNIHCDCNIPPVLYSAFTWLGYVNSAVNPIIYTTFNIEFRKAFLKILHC

[4] = molecular target: T2, 5-hydroxytryptamine receptor 1A (Homo sapiens, UniProt P08908); test: Agonist activity at 5-HT1A receptor (unknown origin) expressed in CHOK1 cells co-expressing G-alpha 15 by Fluo-4 dye based FLIPR assay; format: cell-based, CHO-K1
T2 sequence (P08908 whole entry): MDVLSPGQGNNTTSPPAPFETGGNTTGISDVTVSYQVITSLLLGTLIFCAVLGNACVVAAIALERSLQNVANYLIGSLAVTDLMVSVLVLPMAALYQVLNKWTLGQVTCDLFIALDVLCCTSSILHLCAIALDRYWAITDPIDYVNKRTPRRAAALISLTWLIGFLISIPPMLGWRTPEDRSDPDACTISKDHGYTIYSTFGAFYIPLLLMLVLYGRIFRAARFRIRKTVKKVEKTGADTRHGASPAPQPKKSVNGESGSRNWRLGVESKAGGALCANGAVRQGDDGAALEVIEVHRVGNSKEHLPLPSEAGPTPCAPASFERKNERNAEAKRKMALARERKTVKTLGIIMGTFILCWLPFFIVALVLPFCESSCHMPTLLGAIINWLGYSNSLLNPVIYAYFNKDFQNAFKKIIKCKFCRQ

D(3) dopamine receptor [5] = molecular target: T1, D(3) dopamine receptor; test: Antagonistic activity at D3 receptor (unknown origin) expressed in cell membranes assessed as inhibition of quinpirole-induced response after 40 mins by [35S]GTPgammaS binding assay; format: functional
Method in brief: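 Membranes (20 mg membrane protein as printed) incubated 40 min at 30 °C in 50 mM Tris pH 7.4, 5 mM MgCl2, 1 mM EDTA, 100 mM NaCl, 1 mM DTT. Mix contained 0.1 nM [35S]GTPγS, GDP, quinpirole as agonist and varied compound concentrations. Nonspecific binding was taken with Gpp(NH)p. Reaction stopped with ice-cold buffer, then GF/C filtration and scintillation counting. Mean IC50 from two experiments, eight concentrations in duplicate.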

D(3) dopamine receptor [6] = molecular target: T1, D(3) dopamine receptor; test: Agonist activity at D3 receptor (unknown origin) expressed in cell membranes after 40 mins by [35S]GTPgammaS binding assay; format: functional
[7] = molecular target: T3, 5-hydroxytryptamine receptor 2A (Homo sapiens, UniProt P28223); test: Agonist activity at 5-HT2A receptor (unknown origin) expressed in CHOK1 cells co-expressing G-alpha 15 by Fluo-4 dye based FLIPR assay; format: cell-based, CHO-K1
T3 sequence (P28223 whole entry): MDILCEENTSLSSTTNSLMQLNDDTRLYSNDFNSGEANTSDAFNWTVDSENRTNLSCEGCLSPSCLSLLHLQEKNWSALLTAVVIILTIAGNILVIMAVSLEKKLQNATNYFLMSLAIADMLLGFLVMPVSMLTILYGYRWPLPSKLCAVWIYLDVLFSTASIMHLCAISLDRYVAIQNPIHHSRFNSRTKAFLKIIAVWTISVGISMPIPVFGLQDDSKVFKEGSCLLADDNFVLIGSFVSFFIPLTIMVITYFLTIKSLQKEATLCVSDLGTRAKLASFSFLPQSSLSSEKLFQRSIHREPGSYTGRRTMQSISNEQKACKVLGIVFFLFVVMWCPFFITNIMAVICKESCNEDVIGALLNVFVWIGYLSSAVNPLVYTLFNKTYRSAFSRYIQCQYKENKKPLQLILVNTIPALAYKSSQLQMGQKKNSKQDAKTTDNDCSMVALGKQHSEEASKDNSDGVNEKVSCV

[8] = molecular target: T3, 5-hydroxytryptamine receptor 2A; test: Antagonistic activity at 5-HT2A receptor (unknown origin) expressed in CHOK1 cells co-expressing G-alpha 15 assessed as inhibition of serotonin-induced calcium flux by Fluo-4 based FLIPR assay; format: functional, cell-based, CHO-K1
[9] = Cmax in Sprague-Dawley rat plasma at 0.5 mg/kg, iv administered as single dose by LC-MS/MS analysis; format: ADME, organism-based; set-up: dose 0.5 mg/kg, route intravenous
Method in brief: (§1)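 Male SD rats, single dose: 0.5 mg/kg i.v. or 2.0 mg/kg p.o. Vehicle is 5% DMSO, 10% Solutol HS 15 and 85% PBS. Heparinized blood is sampled at 5, 15 and 30 min and at 1, 2, 4, 8 and 24 h after dosing. Plasma is reported in ng/mL and brain in ng/g. F is derived from the p.o. and i.v. arms.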

[10] = Cmax in Sprague-Dawley rat brain at 0.5 mg/kg, iv administered as single dose by LC-MS/MS analysis; format: ADME, organism-based; set-up: dose 0.5 mg/kg, route intravenous; method in brief: as §1
[11] = Half life in Sprague-Dawley rat plasma at 0.5 mg/kg, iv administered as single dose by LC-MS/MS analysis; format: ADME, organism-based; method in brief: as §1
[12] = Half life in Sprague-Dawley rat brain at 0.5 mg/kg, iv administered as single dose by LC-MS/MS analysis; format: ADME, organism-based; method in brief: as §1
[13] = Half life in Sprague-Dawley rat plasma at 2.0 mg/kg, po administered as single dose by LC-MS/MS analysis; format: ADME, organism-based; method in brief: as §1
[14] = Half life in Sprague-Dawley rat brain at 2 mg/kg, po administered as single dose by LC-MS/MS analysis; format: ADME, organism-based; method in brief: as §1
[15] = Tmax in Sprague-Dawley rat plasma at 2 mg/kg, po administered as single dose by LC-MS/MS analysis; format: ADME, organism-based; method in brief: as §1
[16] = Tmax in Sprague-Dawley rat brain at 2 mg/kg, po administered as single dose by LC-MS/MS analysis; format: ADME, organism-based; method in brief: as §1
[17] = AUC (0 to t) in Sprague-Dawley rat plasma at 0.5 mg/kg, iv administered as single dose by LC-MS/MS analysis; format: ADME, organism-based; method in brief: as §1
[18] = AUC (0 to t) in Sprague-Dawley rat brain at 2 mg/kg, po administered as single dose by LC-MS/MS analysis; format: ADME, organism-based; method in brief: as §1
[19] = Apparent clearance in Sprague-Dawley rat plasma at 0.5 mg/kg, iv administered as single dose by LC-MS/MS analysis; format: ADME, organism-based; conditions: read-out: CL(app) (converted); method in brief: as §1
[20] = Apparent clearance in Sprague-Dawley rat plasma at 2 mg/kg, po administered as single dose by LC-MS/MS analysis; format: ADME, organism-based; conditions: read-out: CL(app) (converted); method in brief: as §1
[21] = Oral bioavailability in Sprague-Dawley rat plasma at 2 mg/kg administered as single dose by LC-MS/MS analysis; format: ADME, organism-based; method in brief: as §1
D(3) dopamine receptor [22] = molecular target: T1, D(3) dopamine receptor; conditions: 10 uM
[23] = molecular target: T4, 5-hydroxytryptamine receptor 1A (Homo sapiens) (UniProt P08908); conditions: CHO-K1, 10 uM
T4 sequence (whole entry): T2 sequence (P08908 whole entry)

[24] = molecular target: T3, 5-hydroxytryptamine receptor 2A; conditions: CHO-K1, 10 uM
Rattus norvegicus [25] = test: Cognitive enhancement effect in Sprague-Dawley rat assessed as reversal of PCP-impaired performance by measuring increase in time spent exploring novel object in comparison to familiar object at 0.1 to 0.2 mg/kg, po administered 60 mins prior to test by novel object recognition assay

## O=C(N[C@H]1CC[C@H](CCN2CCN(c3nsc4ccccc34)CC2)CC1)c1ccco1
D(3) dopamine receptor [1]
  Ki: 0.00013 µM
Rattus norvegicus [2]
  Activity: Dose-dependent effect
Rattus norvegicus [3]
  inhibition: Active
D(2) dopamine receptor
  EC50: > 10 µM
[4]
  EC50: > 10 µM
D(3) dopamine receptor [5]
  IC50: 0.00139 µM
D(3) dopamine receptor [6]
  EC50: > 10 µM
[7]
  EC50: > 10 µM
[8]
  IC50: 0.0318 µM
[9]
  Cmax: 135 ng/mL
[10]
  Cmax: 259 ng/mL
[11]
  half-life: 0.8 h
[12]
  half-life: 15.8 h
[13]
  half-life: 1.7 h
[14]
  half-life: 16.3 h
[15]
  Tmax: 0.5 h
[16]
  Tmax: 2 h
[17]
  AUC(0-t): 106 ng·h/mL
[18]
  AUC(0-t): 884 ng·h/mL
[19]
  clearance: 76.7 mL/min/kg
[20]
  CL/F: 582 mL/min/kg
[21]
  bioavailability: 13%
D(3) dopamine receptor [22]
  inhibition: 98.6%
[23]
  inhibition: 115%
[24]
  inhibition: 97%
Rattus norvegicus [25]
  Activity: Active
